This is a sample that favours compounds with a hit; in the whole collection about 3% have one here.
MPTP inh: permeability transition pore inhibition. isolated mouse mitochondria, Ca2+ swelling absorbance, 30 min. inhibition, % at 10 µM. actives 1.4% (n = 360,000). AID 602449;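 active means inhibition of 50% or more, scaled per plate between neutral and stimulator controls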;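 further: 0% = DMSO wells given calcium and 100% = 1 mM EGTA wells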
UBC13 polyUb: blocks human UBC13 polyubiquitin chain formation | P61088 | TR-FRET | inhibition, % at 20 µM | actives 0.47% (n = 330,000) | AID 485273; in the data active means inhibition above about 45%, passing the limit was not always enough; inconclusive means no clear call, values can overlap the other calls
Granule exo inh: lytic granule exocytosis inhibition. TALL-104 LAMP-1 surface exposure, flow cytometry; cells stimulated with thapsigargin and PMA. inhibition, % at 10 µM. actives 0.66% (n = 360,000). AID 651702;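 active means inhibition above about 55%, limit read from the data; inconclusive means no clear call, values can overlap the other calls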
Apaf-1 inh: inhibitors of human Apaf-1 apoptosome; O14727; reconstituted apoptosome caspase-3 activity, DEVD-Rh110 fluorescence; inhibition, % at 20 µM; actives 0.71% (n = 330,000); AID 489030; active means inhibition of at least 40% at 20 µM;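 further: plate controls were DMSO wells for no effect and DEVD-CHO caspase inhibitor wells for full effect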
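Material: cell-free apoptosome with Apaf-1, procaspase-3 and caspase-9; Buffer or medium: Hepes pH 7.5 with detergent and BSA; Reagent: cytochrome c trigger plus (Z-DEVD)2-Rh110 caspase-3 substrate; Times: compound with Apaf-1, dATP, procaspase-3 30 min, then 50 min reaction, room temperature; Technique: Rh110 fluorescence intensity.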
beta cell repl: induces beta-cell replication in MIN6 cells. MIN6 cells proliferation, ATPlite luminescence, 48 h; cells starved in 0.2% serum; 100% = growth in 10% serum. proliferation, % at 10 µM. actives 0.29% (n = 330,000). AID 2380;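 active means compounds whose signal lies at least 3.5 SD above the mean of all wells on their plate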;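 further: 0% = DMSO-treated cells in low-serum medium and 100% = 10% serum control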
iPSC survival up: increases survival of single human iPS cells; survival enhancement, % at 20 µM; hiPSC single-cell survival, ATPlite luminescence; 100% = ROCK inhibitor wells, 0% = DMSO; actives 0.044% (n = 360,000); in the data active means survival enhancement above about 18%;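 further: cells exposed to compounds for 16 hours before the ATP read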
Exocytosis CP01: blocks lytic granule exocytosis; actives 11% (n = 1,500); TALL-104 cells, LAMP-1 externalization, flow cytometry; stimulated with PMA plus thapsigargin; inhibition, % at 10 µM; shares compounds with Granule exo inh; AID 651954; in the data active means inhibition above about 60%;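 further: 0% = stimulated vehicle wells and 100% = unstimulated wells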
* marks the source's active call; other numbers are inactive results; ? = inconclusive; . = not tested or not shown.

SMILES	MPTP inh	UBC13 polyUb	Granule exo inh	Apaf-1 inh	beta cell repl	iPSC survival up	Exocytosis CP01
N#CCOC(=O)[C@H](Cc1c[nH]c2ccccc12)NS(=O)(=O)c1ccc(Cl)cc1	1.2	-1.2	57.1*	11.9	-0.2	0.3	51.7
Cc1cccc(N(Cc2ccccc2)C(=O)c2ccc(C)c(S(=O)(=O)N3CCOCC3)c2)c1	-1.7	14.8	11.5	12.7	-5.5	-0.2	.
O=C1CCC2CCCCC2(O)O1 (stereo not drawn)	-9.4	3.9	64.5*	-2.5	2.0	2.7	-3.0
O=C(NCc1ccccc1)c1ccc2nnsc2c1	2.1	1.0	-6.0	-9.0	-4.2	0.5	.
O=C(CSc1n[nH]c(-c2ccncc2)n1)Nc1ccc(Br)cc1	0.4	-0.4	-5.4	13.2	2.2	0.0	.
CCCNC(=O)C1(C)CCN(C(=O)c2c(F)ccc(C)c2F)C1 (stereo not drawn)	-0.6	.	-18.3	.	.	0.3	.
CN(C)CCn1c(=N)n(CC(O)c2ccc(Cl)c(Cl)c2)c2ccccc21 (stereo not drawn)	-4.1	5.4	84.6*	17.9	-6.0	-3.7	-12.8
COc1ccccc1/C=C/CN1CCCC(CO)(CCc2ccccc2)C1 (stereo not drawn)	2.6	11.6	57.6*	2.5	-4.4	0.2	-4.8
COc1ccccc1NC(=O)Nc1cc(C(C)(C)C)nn1C	1.3	7.3	-4.7	-9.3	-3.0	-0.4	.
O=C1Nc2cc(C(=O)NCCCN3CCCC3)ccc2S/C1=C\c1ccccc1	8.0	18.7	8.6	23.8	-8.1	-0.4	.
COc1ccc(CNC2CCN(Cc3ccccc3)CC2)cc1	-1.6	2.8	60.0*	-0.6	-1.9	-0.3	-2.9
CN1C(=O)N(C)c2ccc(C=O)c3cccc1c23	2.7	-8.6	-1.7	6.2	6.6	-1.0	.
COc1ccn(C2CCCCO2)c(=O)n1 (stereo not drawn)	-0.4	.	6.7	.	.	-1.7	.
COc1cc2c(C#N)c(N3CCN(C)CC3)nc(N)c2c(N)n1	1.0	-4.0	6.3	18.7	-0.9	-3.1	.
CCN(CC)S(=O)(=O)c1cc(NC(=O)CNc2cccc(S(=O)(=O)N3CCOCC3)c2)ccc1C	6.1	-7.5	57.0*	15.4	-7.4	-0.3	-4.7
COC(=O)C1=C(C)N(CCCC(=O)O)C(=O)NC1c1ccc2c(c1)OCO2 (stereo not drawn)	-1.3	3.4	79.0*	-1.9	-0.8	-1.4	-3.3
COc1ccc(CN2CCCC(CO)(Cc3ccc(F)cc3)C2)c(OC)c1OC (stereo not drawn)	1.6	-1.7	60.8*	2.2	2.3	0.7	-14.8
COc1ccc(S(=O)(=O)Oc2ccc3ccccc3c2)cc1	0.0	-5.2	-3.7	6.7	-2.6	-0.6	.
O=C(O)C(Cc1c[nH]c2ccccc12)NS(=O)(=O)c1ccc(F)cc1 (stereo not drawn)	1.5	.	-5.7	.	.	0.3	.
N#Cc1cn(CCCOc2ccccc2)c2ccccc12	-6.6	11.6	67.2*	19.2	-2.5	-2.3	-2.8
Cc1ccc(-n2cc(-c3ccccc3)c3c(N4CCN(C)CC4)ncnc32)cc1	0.3	14.7	69.0*	8.8	-6.5	0.2	6.8
Cc1cc2oc(=O)cc(CN(C)Cc3ccccc3)c2cc1C(C)C	1.2	6.6	68.7*	17.6	-5.2	0.6	3.8
O=C(Nc1ccc(S(=O)(=O)Nc2ncccn2)cc1)c1cccnc1	1.4	-3.5	-2.6	10.0	0.7	1.2	.
COc1cc(CNC(C)(C)CO)cc(Br)c1OCc1ccc(Cl)cc1Cl	12.2	22.0	79.3*	12.0	-6.8	-3.3	27.5
Cc1ccc(NS(=O)(=O)c2cccc(C(=O)NCCc3c[nH]c4ccccc34)c2)c(C)c1	13.8	7.6	62.4*	-3.9	-5.6	-0.2	0.6
Cc1cc2oc(=O)cc(CN(C)Cc3ccccc3Cl)c2cc1C	-1.0	-2.1	96.0*	21.2	0.0	0.2	0.2
CCc1ccc(CN(Cc2cccnc2)C(=O)/C=C/c2ccc(OC)cc2)cc1	0.7	2.5	61.1*	33.1	-4.2	0.7	-13.8
